The term EC50 denotes the concentration needed to bring the measured effect to its halfway point.

Activity calls are given as the source filed them.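 How the source made its calls: active means mean EC50 at or below 20 µM; inactive means the rest.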

The values that follow come from PubChem BioAssay AID602416 (Sanford-Burnham Center for Chemical Genomics, 2012).

The target of this assay is CHO-XBP1 luciferase reporter, IRE1-XBP1 activation, luminescence. Kind of assay: activators of IRE1-XBP1 adaptive UPR arm, SAR follow-up, counter-screen for apoptotic UPR arm activator project, CHO-XBP1 cells, luminescence, set 3 (AID 602416). In short, it runs like this: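 Material: CHO cells stably expressing XBP1 luciferase reporter, IRE1-XBP1 arm | Probe or stimulus: Test wells lacking tunicamycin | Times: Compound exposure 6 h at 37 °C | Detection: Steady-Glo luminescence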
(The purpose of a counterscreen is to sort out artefacts and off-target activity.)
`O=C(Nc1ccc(S(=O)(=O)N2CCC(F)CC2)cc1)c1ccc([N+](=O)[O-])o1`: the EC50 is > 80 µM (inactive).

In the case of `CC1CCN(S(=O)(=O)c2ccc(NC(=O)c3ccc([N+](=O)[O-])o3)cc2)CC1`, the EC50 was > 80 µM (inactive).

On to `O=C(Nc1ccc(S(=O)(=O)N2CCC(Cl)CC2)cc1)c1ccc([N+](=O)[O-])o1`, for which the EC50 is > 80 µM (inactive).

As to `CC(C)(C)C1CCN(S(=O)(=O)c2ccc(NC(=O)c3ccc([N+](=O)[O-])o3)cc2)CC1`, the EC50 is > 80 µM (inactive).

Take `CC1(C)CCN(S(=O)(=O)c2ccc(NC(=O)c3ccc([N+](=O)[O-])o3)cc2)CC1`: the EC50 was > 80 µM (inactive).

As to `O=C(Nc1ccc(S(=O)(=O)N2CCCCC2)cc1)c1ccc([N+](=O)[O-])o1`, the EC50 was > 80 µM (inactive).
